From PubChem
HSF-1 act – increases HSF-1 driven luciferase reporter signal. NIH3T3-HGL HSF-1 luciferase reporter, MG132, 8 h; 100% = twice DMSO control signal. AID 504408. activation, % at 9 µM. 1.7% of 300,000 active;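 active = mean replicate activation of at least 50% with a set share of replicates each reaching 50%; inconclusive = only one of those two conditions met; inactive = mean below 50% and too few replicates reaching it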
HSF1 inhib – HSF1 inhibition | 0.77% of 300,000 active | AID 2098 | NIH3T3-HGL HSE-luciferase, MG132-induced, luminescence 8 h; active compounds read low | activity change, negative = inhibition, % at 7.5 µM (by protocol);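 active = more than half of replicate wells show activity change below -50%, luminescence cut by over half; inconclusive = some wells, but at most half, below -50%; inactive = no replicate well below -50%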;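 note: luciferase reports HSF-1 transcriptional activity via heat shock element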
HSP90 refold inh – HSP90 refolding inhibition in rabbit reticulocyte lysate. luciferase refolding luminescence, 3 h. inhibition, % at 5.6 µM. 0.91% of 290,000 active;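 active = inhibition above the screen-wide mean plus 3 SD, computed separately per campaign, cut at about 16% in these data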;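 note: inhibitors lower the luminescence because luciferase stays unfolded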
Hsp70 act – Hsp70 transcriptional activation, primary screen. 0.04% of 200,000 active. HeLa Hsp70 promoter luciferase reporter, luminescence; scaled: vehicle 0, proteasome-inhibitor control 100%. activation, % at 10 µM;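 active = activation above the mean across all tested compounds plus 3 SD, cutoff set per campaign, cut at about 5.5% in these data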
TbHK1 inh – T. brucei hexokinase 1 inhibition. 0.11% of 220,000 active. inhibition, % at 10 µM. recombinant TbHK1, G6PDH-coupled NADH A340. AID 1430;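 active = inhibition of 50% or more in the single-dose primary screen; inactive = inhibition below 50%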
HKDC1 inhibitor – HKDC1 (human) hexokinase inhibition; recombinant HKDC1, G6PDH/diaphorase resazurin coupled fluorescence; inhibition, % at 20 µM; 0.16% of 340,000 active; AID 493160;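 active = inhibition above about 35% when tested at 20 µM, limit read from the data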
Target sequence (Q2TB90 whole entry, looked up): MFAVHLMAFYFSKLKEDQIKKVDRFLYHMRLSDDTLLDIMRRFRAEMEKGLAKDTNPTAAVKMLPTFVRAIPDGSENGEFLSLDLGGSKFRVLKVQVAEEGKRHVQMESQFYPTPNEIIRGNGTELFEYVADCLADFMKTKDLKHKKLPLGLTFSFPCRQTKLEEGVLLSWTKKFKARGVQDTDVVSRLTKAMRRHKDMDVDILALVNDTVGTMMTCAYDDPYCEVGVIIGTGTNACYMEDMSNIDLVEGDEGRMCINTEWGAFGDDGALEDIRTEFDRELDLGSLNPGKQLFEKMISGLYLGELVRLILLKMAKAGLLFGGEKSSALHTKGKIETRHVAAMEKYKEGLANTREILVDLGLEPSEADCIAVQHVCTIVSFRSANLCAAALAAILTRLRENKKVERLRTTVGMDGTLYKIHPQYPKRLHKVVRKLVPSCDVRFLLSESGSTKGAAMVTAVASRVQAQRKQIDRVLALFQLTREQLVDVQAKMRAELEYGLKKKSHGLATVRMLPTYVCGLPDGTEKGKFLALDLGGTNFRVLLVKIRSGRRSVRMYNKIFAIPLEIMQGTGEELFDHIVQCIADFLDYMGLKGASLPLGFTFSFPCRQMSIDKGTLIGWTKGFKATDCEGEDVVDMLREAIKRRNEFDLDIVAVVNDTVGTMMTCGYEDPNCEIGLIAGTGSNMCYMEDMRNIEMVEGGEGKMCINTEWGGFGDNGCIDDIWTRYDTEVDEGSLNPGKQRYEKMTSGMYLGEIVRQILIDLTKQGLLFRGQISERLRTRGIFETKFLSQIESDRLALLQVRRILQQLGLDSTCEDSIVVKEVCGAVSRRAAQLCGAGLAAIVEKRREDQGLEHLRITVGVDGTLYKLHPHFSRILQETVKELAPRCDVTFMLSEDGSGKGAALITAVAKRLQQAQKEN
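Test system: Recombinant HKDC1 (HK5) hexokinase enzyme, produced in-house | Input: HKDC1 at 5 µg/mL | Buffer or medium: Tris pH 8.0 buffer with MgCl2, Tween-20, BSA, BME | Schedule: 90 min reaction incubation at room temperature, dark | Technique: Resazurin-to-resorufin fluorescence via G6PDH and diaphorase coupling, 525/613 nm | Controls: DMSO wells with and without enzyme mix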
HSP90 inh confirm – confirmation of HSP90 inhibitors. shares compounds with HSP90 refold inh. rabbit reticulocyte lysate, luciferase refolding luminescence, 3 h. 64% of 2,300 active. inhibition, % at 5.9 µM; in the data active = inhibition above about 18%
FLuc counter – counter-screen for HSP90 inhibitors: inhibitors of firefly luciferase. shares compounds with HSP90 refold inh. purified native firefly luciferase, luminescence. inhibition, % at 5.9 µM. 48% of 2,300 active. AID 1847;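 active = inhibition above the mean inhibition of all tested sample wells plus 3 SD, cut at about 10% in these data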
A number is an active result; 0 = inactive; ? = inconclusive; - = no result shown. Rows were chosen to be rich in hits. Some 3.1% of all compounds tested hit in one or more screens of this group.

SMILES	HSF-1 act	HSF1 inhib	HSP90 refold inh	Hsp70 act	TbHK1 inh	HKDC1 inhibitor	HSP90 inh confirm	FLuc counter
Cc1cc2nc(-c3cccnc3SCC(=O)NCc3ccco3)[nH]c2cc1C	0	0	18	0	0	0	23	0
CCOC(=O)c1csc(NC(=O)c2ccc(S(=O)(=O)N(C)C)cc2)n1	0	0	24.6	0	0	0	37.3	0
OC(COc1cccc2ccccc12)CN1CCN(c2ccccc2)CC1 (configuration not stated)	0	0	0	-	0	0	0	0
Cc1cc(C)c(CC(=O)c2ccccc2)c(C)c1	-	-	-	-	-	0	-	-
OC(COc1ccc(Cl)cc1)CN1CCN(c2ccccc2)CC1 (configuration not stated)	0	0	39.9	-	-	0	0	0
O=C(NCCS(=O)(=O)NCc1cccnc1)c1ccccc1	0	0	-	-	-	0	-	-
Cc1ccc(-c2nc3ncccc3o2)cc1NC(=O)C(C)C	0	0	0	-	-	0	-	-
CN(C(=O)c1cccc(NC(=O)Cc2cccc(NC(=O)C3CCN(C(=O)c4ccccc4)CC3)c2)c1)C1CC1	-	-	-	-	-	0	-	-
COc1ccc(-c2nc3ccccc3[nH]2)cc1	0	0	19.9	0	0	0	46.7	32.8
CN(C)c1ccc(N=Nc2cccc(F)c2)cc1	0	0	38.6	-	-	0	47.4	41.3
O=C(Nc1ccc(N2CCOCC2)cc1)c1cnccn1	0	0	46	-	-	0	67	44
CCN(C(=O)COC(=O)/C=C/c1ccc(F)cc1)C1CCCCC1	-	-	-	-	-	0	-	-
Cc1cccc2cc(-c3nc4ccc(C(=O)O)cc4[nH]3)c(=O)oc12	0	0	20.6	-	-	0	0	20.8
CCOc1ccc(/C=N/NC(=O)c2ccccc2NC(=O)c2ccc(OC)cc2)cc1	0	0	18.6	0	0	0	0	0
Cn1cccc1-c1cc(C(=O)N/N=C/c2ccc(Cl)cc2)[nH]n1	0	0	19.1	-	-	0	0	0
O=C(COc1ccccc1)NCC(c1ccco1)N1CCCCC1 (configuration not stated)	0	0	-	-	-	0	-	-
Cc1c(C)n2c(SCC(=O)N3CC(C)OC(C)C3)nnc2[nH]c1=O (configuration not stated)	0	0	-	-	-	0	-	-
Nc1nc(-c2ccco2)c(-c2ccco2)s1	0	0	20.4	0	0	0	0	0
CC(=O)Nc1cccc(-c2csc(Nc3ccccn3)n2)c1	0	0	19	0	0	0	0	0
CCOc1ccc(/C=C2\SC(=S)N(CCC(=O)Nc3ccccc3C(=O)O)C2=O)cc1	0	0	0	-	-	0	-	-
Cc1cc(C(=O)Nc2cccc(C(=O)O)c2)oc1C	0	-53	86	0	0	0	92	79
Cc1ccc(C(C(=O)NCC2CCCO2)N(C(=O)c2snc(C(N)=O)c2N)c2ccc(C)c(C)c2)o1 (configuration not stated)	0	0	0	-	-	0	-	-
Cc1[nH]n(-c2ccccc2)c(=O)c1N=Nc1ccc(C(N)=O)cc1	0	0	25.2	-	-	0	39.0	0
CC(=O)Nc1cccc(-c2cc(-c3c(Cl)cccc3Cl)no2)c1	0	0	18.9	-	0	0	0	0
CC(C)(C)c1ccc(/C=C2\SC(=O)N(CCNC(=O)c3cccc(S(=O)(=O)N4CCOCC4)c3)C2=O)cc1	0	-63.0	20.7	0	0	0	74.4	70.2
SMILES	HSF-1 act	HSF1 inhib	HSP90 refold inh	Hsp70 act	TbHK1 inh	HKDC1 inhibitor	HSP90 inh confirm	FLuc counter
CCOc1ccc(CN(C)C(=O)CN2C(=O)NC(c3ccccc3)(c3ccccc3)C2=O)cc1	-	-	-	-	-	0	-	-
O=C(CSc1nc2ccccc2c(=O)n1CC1CCCO1)Nc1ccc(F)cc1 (configuration not stated)	0	0	0	-	-	0	-	-
O=C(CSC(=S)N1CCCCC1)c1ccccc1	0	0	54	0	0	0	73	64
OCCNC(=S)Nc1cc(Cl)cc(Cl)c1	0	0	18	-	0	0	0	0
CC(=O)c1c(C)[nH]c(C(=O)COC(=O)CCCOc2ccccc2)c1C	0	0	0	0	0	0	-	-
NNc1nc(-c2ccccc2)c2cc(Br)ccc2n1	0	0	0	-	-	0	-	-
Cc1ccc(NC(=O)Cn2nnc(C(=O)NCc3ccc(Cl)cc3)c2N)cc1F	0	0	0	-	-	0	-	-
Cc1ccc(C(=O)NCCSC(C)(C)C)cc1	0	0	19.2	0	0	0	30.8	24.5
O=C(NCCc1cccs1)c1ccc(Cl)cc1	0	0	18.9	-	0	0	44.8	40.7
O=c1ccn(Cc2ccccc2)c2ccccc12	0	0	-	-	0	0	-	-
CC(=O)Nc1cccc(-c2csc(Nc3cc(C)ccn3)n2)c1	0	0	0	0	0	0	-	-
N#C/C(=C/c1ccncc1)c1nc2ccccc2s1	0	0	0	0	0	0	-	-
N#CC1CCN(C(=O)c2ccc3c(Cl)c4c(nc3c2)CCCC4)CC1	0	0	0	-	-	0	-	-
Cc1cc(/C=C2\SC(=S)NC2=O)c(C)n1-c1cccc(O)c1	0	0	0	-	0	0	-	-
Cc1cc(C)cc(Nc2ccc(C(=O)O)cc2N)c1	0	0	23.3	0	0	0	0	0
CCOCCCNC(=O)c1ccc(NC(=O)C2CCCO2)cc1 (configuration not stated)	0	0	29.9	-	-	0	0	0
Cc1cc(Sc2nnc(/N=C/N(C)C)s2)c2ccccc2n1	-	-	0	-	0	0	-	-
O=C(O)c1ccc2nc(CO)[nH]c2c1	0	0	36.4	0	0	0	20.2	0
C/C(=N\NC(=O)c1ccco1)c1ccc(-c2ccccc2)cc1	0	0	0	-	-	0	-	-
O=C(Nc1ccc(-c2nc3ccccc3o2)cc1)C1CCCO1 (configuration not stated)	0	0	0	0	0	0	-	-
CCOC(=O)c1csc(NC(=O)c2ccc3c(c2)OCCO3)n1	0	0	57.2	-	-	0	84.1	0
Cc1onc(-c2ccccc2)c1C(=O)N/N=C(\N)COc1ccc(Cl)cc1	0	0	0	0	0	0	-	-
COc1ccc(Cl)cc1NC(=O)c1nnn(CC(=O)Nc2ccc3c(c2)OCO3)c1N	0	0	0	-	-	0	-	-
CC(C)c1ccc(NC(=O)c2csnn2)cc1	0	0	20	0	0	0	33	23
O=C(CSC(=S)N1CCCC1)c1ccccc1	55	0	19	-	-	0	43	44
CCCCN(C(=O)C1CC(=O)N(CCc2ccc(OC)c(OC)c2)C1)c1c(N)n(CC(C)C)c(=O)[nH]c1=O (configuration not stated)	-	-	-	-	-	0	-	-
CNS(=O)(=O)c1cc(NC(=O)c2cnc(SC)n2-c2ccccc2)ccc1C	0	0	0	-	-	0	-	-
